# Where “and” joins values, the source holds several entries; their conditions need not be identical. Equal values may be shown once.
# Tested on: Fibroblast
# Assay: Multiplex assay against human fibroblast
# Format: toxicity, cell-based
# Outline: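 Values for tubulin, mitochondrial-mass and membrane-permeability phenotypes are per cents of cells with healthy nuclei. These cells were identified by CellPathfinder machine-learning gating of live cells that had been stained at seeding with Hoechst33342, BioTracker Green Microtubule Cytoskeleton Dye, MitoTracker Red and Annexin V Alexa Fluor 680 and imaged on a CQ1 microscope at 37°C and 5% CO2 after compound addition. The gating first set Hoechst high-intensity objects apart from normal cells, then split normal cells into healthy, pyknosed or fragmented nuclei, and pyknosed cells into mitotic or apoptotic.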
# [1] = 12 h, 1 µM, compound concentration 1 uM
# [2] = 12 h, 10 µM, compound concentration 10 uM
# [3] = 24 h, 1 µM, compound concentration 1 uM
# [4] = 24 h, 10 µM, compound concentration 10 uM
# [5] = 48 h, 1 µM, compound concentration 1 uM
# [6] = 48 h, 10 µM, compound concentration 10 uM
smiles,measurement,setting,value
Cl.O=S(=O)(c1cccc2c(I)cccc12)N1CCCNCC1,Population Apoptotic (%),[1],20.93% and 13.51%
same,Population Fragmented Nuclei (%),[1],13.23% and 4.19%
same,Population Healthy Nuclei (%),[1],64.02% and 76.44%
same,Population Hoechst High Intensity Objects (%),[1],0%
same,Population Membrane Permeable-Phenotype (%),[1],4.96% and 4.79%
same,Population Mitochondria Different-Phenotype (%),[1],9.92% and 6.85%
same,Population Mitotic Cells (%),[1],79.07% and 86.49%
same,Population Normal (%),[1],100%
same,Population Pyknosed Nuclei (%),[1],22.75% and 19.37%
same,Population Tubulin-Different-Phenotype (%),[1],14.88% and 28.08%
same,Total Cell Count,[1],189 and 191
same,Population Fragmented Nuclei (%),[2],9.25% and 6.27%
same,Population Healthy Nuclei (%),[2],60.69% and 61.18%
same,Population Hoechst High Intensity Objects (%),[2],0%
same,Population Membrane Permeable-Phenotype (%),[2],5.71% and 3.85%
same,Population Mitochondria Different-Phenotype (%),[2],15.24% and 15.38%
same,Population Mitotic Cells (%),[2],94.23% and 67.47%
same,Population Normal (%),[2],100%
same,Population Pyknosed Nuclei (%),[2],30.06% and 32.55%
same,Population Tubulin-Different-Phenotype (%),[2],25.71% and 55.13%
same,Total Cell Count,[2],173 and 255
same,Population Apoptotic (%),[3],7.89% and 13.64%
same,Population Fragmented Nuclei (%),[3],8.84% and 7.04%
same,Population Healthy Nuclei (%),[3],73.49% and 81.91%
same,Population Hoechst High Intensity Objects (%),[3],0%
same,Population Membrane Permeable-Phenotype (%),[3],4.43% and 3.07%
same,Population Mitochondria Different-Phenotype (%),[3],6.33% and 6.13%
same,Population Mitotic Cells (%),[3],92.11% and 86.36%
same,Population Normal (%),[3],100%
same,Population Pyknosed Nuclei (%),[3],17.67% and 11.06%
same,Population Tubulin-Different-Phenotype (%),[3],16.46% and 28.22%
same,Total Cell Count,[3],215 and 199
same,Population Apoptotic (%),[4],11.9% and 25.45%
same,Population Fragmented Nuclei (%),[4],8.42% and 3.61%
same,Population Healthy Nuclei (%),[4],69.47% and 76.53%
same,Population Hoechst High Intensity Objects (%),[4],0%
same,Population Membrane Permeable-Phenotype (%),[4],3.79% and 5.66%
same,Population Mitochondria Different-Phenotype (%),[4],9.85% and 15.57%
same,Population Mitotic Cells (%),[4],88.1% and 74.55%
same,Population Normal (%),[4],100%
same,Population Pyknosed Nuclei (%),[4],22.11% and 19.86%
same,Population Tubulin-Different-Phenotype (%),[4],34.85% and 63.21%
same,Total Cell Count,[4],190 and 277
same,Population Apoptotic (%),[5],25% and 33.33%
same,Population Fragmented Nuclei (%),[5],8.44% and 10.78%
same,Population Healthy Nuclei (%),[5],86.5% and 83.33%
same,Population Hoechst High Intensity Objects (%),[5],0%
same,Population Membrane Permeable-Phenotype (%),[5],1.46% and 7.06%
same,Population Mitotic Cells (%),[5],75% and 66.67%
same,Population Normal (%),[5],100%
same,Population Pyknosed Nuclei (%),[5],5.06% and 5.88%
same,Total Cell Count,[5],237 and 204
same,Population Apoptotic (%),[6],25% and 50%
same,Population Healthy Nuclei (%),[6],74.48% and 87.96%
same,Population Hoechst High Intensity Objects (%),[6],0%
same,Population Membrane Permeable-Phenotype (%),[6],0.56% and 9.13%
same,Population Mitochondria Different-Phenotype (%),[6],10.11% and 9.51%
same,Population Mitotic Cells (%),[6],75% and 50%
same,Population Normal (%),[6],100%
same,Population Pyknosed Nuclei (%),[6],8.37% and 7.36%
same,Population Tubulin-Different-Phenotype (%),[6],19.1% and 53.99%
same,Total Cell Count,[6],239 and 299
CC(=O)Nc1cccc2c1c(Sc1ccc(Cl)cc1)c(C)n2CC(=O)O [AZD1981],Population Apoptotic (%),[1],27% and 37%
same,Population Fragmented Nuclei (%),[1],18% and 31%
same,Population Healthy Nuclei (%),[1],61% and 47%
same,Population Hoechst High Intensity Objects (%),[1],1% and 3%
same,Population Mitochondria Different-Phenotype (%),[1],9% and 7%
same,Population Mitotic Cells (%),[1],72% and 62%
same,Population Normal (%),[1],98% and 96%
same,Population Pyknosed Nuclei (%),[1],19% and 21%
same,Population Tubulin-Different-Phenotype (%),[1],33% and 55%
same,Total Cell Count,[1],173 and 118
same,Population Apoptotic (%),[2],40% and 33%
same,Population Fragmented Nuclei (%),[2],16% and 35%
same,Population Healthy Nuclei (%),[2],64% and 42%
same,Population Hoechst High Intensity Objects (%),[2],3% and 4%
same,Population Membrane Permeable-Phenotype (%),[2],2% and 8%
same,Population Mitochondria Different-Phenotype (%),[2],3% and 0%
same,Population Mitotic Cells (%),[2],60% and 66%
same,Population Normal (%),[2],96% and 95%
same,Population Pyknosed Nuclei (%),[2],19% and 22%
same,Population Tubulin-Different-Phenotype (%),[2],24% and 35%
same,Total Cell Count,[2],133 and 112
same,Population Apoptotic (%),[3],53% and 36%
same,Population Fragmented Nuclei (%),[3],19% and 30%
same,Population Healthy Nuclei (%),[3],63% and 53%
same,Population Hoechst High Intensity Objects (%),[3],6% and 3%
same,Population Membrane Permeable-Phenotype (%),[3],2% and 7%
same,Population Mitochondria Different-Phenotype (%),[3],2% and 7%
same,Population Mitotic Cells (%),[3],46% and 63%
same,Population Normal (%),[3],93% and 96%
same,Population Pyknosed Nuclei (%),[3],16% and 15%
same,Population Tubulin-Different-Phenotype (%),[3],28% and 53%
same,Total Cell Count,[3],168 and 128
same,Population Apoptotic (%),[4],41% and 55%
same,Population Fragmented Nuclei (%),[4],13% and 36%
same,Population Healthy Nuclei (%),[4],68% and 43%
same,Population Hoechst High Intensity Objects (%),[4],4% and 6%
same,Population Mitochondria Different-Phenotype (%),[4],5% and 0%
same,Population Mitotic Cells (%),[4],58% and 45%
same,Population Normal (%),[4],95% and 93%
same,Population Pyknosed Nuclei (%),[4],18% and 20%
same,Population Tubulin-Different-Phenotype (%),[4],17% and 40%
same,Total Cell Count,[4],135 and 104
same,Population Apoptotic (%),[5],54% and 57%
same,Population Fragmented Nuclei (%),[5],23% and 34%
same,Population Healthy Nuclei (%),[5],61% and 54%
same,Population Hoechst High Intensity Objects (%),[5],6% and 3%
same,Population Membrane Permeable-Phenotype (%),[5],1% and 8%
same,Population Mitochondria Different-Phenotype (%),[5],6% and 2%
same,Population Mitotic Cells (%),[5],45% and 42%
same,Population Normal (%),[5],93% and 96%
same,Population Pyknosed Nuclei (%),[5],15% and 11%
same,Population Tubulin-Different-Phenotype (%),[5],33% and 52%
same,Total Cell Count,[5],171 and 129
same,Population Apoptotic (%),[6],64% and 40%
same,Population Fragmented Nuclei (%),[6],21% and 43%
same,Population Healthy Nuclei (%),[6],64% and 42%
same,Population Hoechst High Intensity Objects (%),[6],4%
same,Population Membrane Permeable-Phenotype (%),[6],0% and 11%
same,Population Mitochondria Different-Phenotype (%),[6],2% and 0%
same,Population Mitotic Cells (%),[6],35% and 60%
same,Population Normal (%),[6],95%
same,Population Pyknosed Nuclei (%),[6],13% and 15%
same,Population Tubulin-Different-Phenotype (%),[6],25% and 54%
same,Total Cell Count,[6],134 and 105

# Source: ChEMBL document CHEMBL5724801, “EUbOPEN Chemogenomics Library - Multiplex” (2024)
